Published values from different studies.
Lines come from different studies, so protocols differ.
Action: inhibitor
rep main protease: Replicase polyprotein 1ab, main protease (rep, Severe acute respiratory syndrome coronavirus 2, UniProt P0DTD1)
rep methyltransferase: Replicase polyprotein 1ab, methyltransferase (rep, Severe acute respiratory syndrome coronavirus 2, UniProt P0DTD1)
rep papain-like protease: Replicase polyprotein 1ab, papain-like protease (rep, Severe acute respiratory syndrome coronavirus 2, UniProt P0DTD1)

Cc1ccc(-c2nc(N3CCN(C)CC3)s[n+]2-c2ccccc2)cc1
IC50 (rep main protease; enzyme activity): 0.534 µM

Cc1c(O)cccc1C(=O)N[C@@H](CSc1ccccc1)[C@H](O)CN1C[C@H]2CCCC[C@H]2C[C@H]1C(=O)NC(C)(C)C
IC50 (rep main protease; enzyme activity): > 240 µM

CC(=O)N[C@@H](CS)C(=O)O
IC50 (rep main protease; enzyme activity): > 450 µM

CC(Cc1ccc(O)c(O)c1)C(C)Cc1ccc(O)c(O)c1 (stereo not drawn)
IC50 (rep methyltransferase; enzyme activity): 10.3 µM

COC(=O)C1=C(C)NC(C)=C(C(=O)OCCN2CCN(C(c3ccccc3)c3ccccc3)CC2)C1c1cccc([N+](=O)[O-])c1 (stereo not drawn)
IC50 (rep main protease; enzyme activity in cells): > 10 µM

[2H]C([2H])([2H])n1ncc2cc(/N=c3\[nH]c(=O)n(Cc4ncn(C)n4)c(=O)n3Cc3cc(F)c(F)cc3F)c(Cl)cc21
IC50 (rep main protease; enzyme activity, FRET): 3.53 µM

C=C(c1ccc(C(=O)O)cc1)c1cc2c(cc1C)C(C)(C)CCC2(C)C
IC50 (rep main protease; enzyme activity in cells): 20 µM

Oc1cc(O)c2c(c1)O[C@H](c1ccc(O)c(O)c1)[C@H](O)C2
IC50 (rep main protease; enzyme activity): 0.05 µM

CN(C(=O)[C@H](Cc1ccccc1)NC(=O)[C@@H](NC(=O)OCc1ccccc1)C(C)(C)C)N(C#N)CCC(N)=O
IC50 (rep main protease; enzyme activity): 0.236 µM

O=C(O)c1nnn(-c2nccs2)c1-c1ccc2c(c1)OCO2
IC50 (rep methyltransferase; enzyme activity): 55.8 µM

CC(C)[C@H](NC(=O)[C@H](CCCNC(=N)N)NC(=O)N[C@@H](Cc1ccccc1)C(=O)O)C(=O)N[C@H](C=O)CCCNC(=N)N
IC50 (rep main protease; enzyme activity, FRET): 48.6 µM

Cc1nocc1C(=O)N1Cc2ccccc2[C@@H](CNC(=O)c2cncc3ccc(F)cc23)C1
IC50 (rep main protease; enzyme activity): 56.8 µM

CC(C)C[C@H](NC(=O)OCc1ccccc1)C(=O)N(C)N(C#N)CCC(N)=O
IC50 (rep main protease; enzyme activity): 1.45 µM

CC(C)c1nc(CN(C)C(=O)N[C@@H](CCN2CCOCC2)C(=O)N[C@H](CC[C@H](Cc2ccccc2)NC(=O)OCc2cncs2)Cc2ccccc2)cs1
IC50 (rep main protease; enzyme activity in cells): > 20 µM

CN(CCCN1c2ccccc2CCc2ccccc21)CC(=O)c1ccc(Cl)cc1
IC50 (rep main protease; enzyme activity): 11.4 µM

CCOc1nc2cccc(C(=O)O)c2n1Cc1ccc(-c2ccccc2-c2nnn[nH]2)cc1
IC50 (rep main protease; enzyme activity in cells): > 60 µM

Nc1nc2nc[nH]c2c(=S)[nH]1
IC50 (rep papain-like protease; enzyme activity, FRET; pH 7.5): > 60 µM

C[C@H]1[C@H](OC(=O)CCC(=O)O)O[C@@H]2O[C@@]3(C)CC[C@H]4[C@H](C)CC[C@@H]1[C@@]24OO3
IC50 (rep main protease; enzyme activity in cells): 2.41 µM

CC(C)c1nnc(NC(=O)c2cccc(N3C(=O)c4ccccc4C3=O)c2)s1
IC50 (rep methyltransferase; enzyme activity): 35.6 µM

COc1cc(C[C@@H](C)[C@@H](C)Cc2cc(O)c(OC)c(OC)c2)cc(O)c1OC
IC50 (rep main protease; enzyme activity, FRET): 3.07 µM

Sc1ncnc2nc[nH]c12
IC50 (rep papain-like protease; enzyme activity, FRET; pH 7.5): > 60 µM

C[S+]([O-])CCCCN=C=S (stereo not drawn)
IC50 (rep main protease; enzyme activity): 5.5 µM

COC(=O)N[C@H](C(=O)N[C@@H](Cc1ccccc1)[C@@H](O)CN(Cc1ccc(-c2ccccn2)cc1)NC(=O)[C@@H](NC(=O)OC)C(C)(C)C)C(C)(C)C
IC50 (rep main protease; enzyme activity in cells): > 60 µM

N#CC(C(N)=O)=C1Oc2c(cc(O)cc2-c2ccc(Cl)c(Cl)c2)S1
IC50 (rep methyltransferase; enzyme activity): 45 µM

Oc1ccc2ccccc2c1SSc1c(O)ccc2ccccc12
IC50 (rep main protease; enzyme activity): 0.5 µM

CN(C(=O)[C@H](Cc1ccccc1)NC(=O)OCc1ccccc1)N(C#N)CCC(N)=O
IC50 (rep main protease; enzyme activity): 2.33 µM

COc1cc(C[C@@H](C)[C@@H](C)Cc2ccc(O)c(OC)c2)ccc1O
IC50 (rep papain-like protease; enzyme activity, FRET): 4.24 µM

O=C1c2ccccc2NC(c2cc(Br)ccc2O)N1N=Cc1cc(Br)ccc1O (stereo not drawn)
IC50 (rep main protease; enzyme activity in cells): > 40 µM

Cc1cccc(C)c1OCC(=O)N[C@@H](Cc1ccccc1)[C@@H](O)C[C@H](Cc1ccccc1)NC(=O)[C@H](C(C)C)N1CCCNC1=O
IC50 (rep main protease; enzyme activity in cells): > 20 µM

O=c1oc2c(cc1O)oc(=O)c1cc(O)c(O)c(O)c12
IC50 (rep methyltransferase; enzyme activity): 24.1 µM

O=C(NCCCNc1nc(Nc2cccc(NC(=O)N3CCCC3)c2)ncc1I)c1cccs1
IC50 (rep main protease; enzyme activity): 8.7 µM

O=C(Cn1nnc2ccccc21)Nc1ccccc1N1CCc2sccc2C1
IC50 (rep main protease; enzyme activity): > 100 µM

Cc1cccc(C)c1OCC(=O)N[C@@H](Cc1ccccc1)[C@@H](O)C[C@H](Cc1ccccc1)NC(=O)[C@H](C(C)C)N1CCCNC1=O
IC50 (rep main protease; enzyme activity): 206 µM

Oc1c(Cl)cc(Cl)c(Cl)c1Cc1c(O)c(Cl)cc(Cl)c1Cl
IC50 (rep methyltransferase; enzyme activity): 8.65 µM

Cc1ccc(-c2nc(N3CCOCC3)s[n+]2-c2ccccc2)cc1
IC50 (rep main protease; enzyme activity): 0.353 µM

O=C1C(Cl)=C(Cl)C(=O)C(Cl)=C1Cl
IC50 (rep main protease; enzyme activity): 0.18 µM

O=c1c2ccccc2[se]n1-c1cccc2cccnc12
IC50 (rep main protease; enzyme activity, FRET): 2.6 µM

CN(C)[C@@H]1C(O)=C(C(N)=O)C(=O)[C@@]2(O)C(O)=C3C(=O)c4c(O)cccc4[C@@](C)(O)[C@H]3[C@H](O)[C@@H]12
IC50 (rep main protease; enzyme activity in cells): > 60 µM

COc1ccc(-c2nc(NC(=O)c3ccc(C)c(F)c3)n[nH]2)cc1OC
IC50 (rep main protease; enzyme activity): 0.47 µM

Cc1ccc2[nH]ncc2c1C(=O)NC[C@H]1Cc2ccccc2CN1C(=O)C[C@H](C)c1ccco1
IC50 (rep main protease; enzyme activity): 56.9 µM

O=C(CC1Sc2ncnn2C1=O)Nc1ccc(Br)cc1 (stereo not drawn)
IC50 (rep main protease; enzyme activity, fluorescence): > 20 µM

Cc1ccc(C(=O)Nc2ccc(S(=O)(=O)O)c3cc(S(=O)(=O)O)cc(S(=O)(=O)O)c23)cc1NC(=O)c1cccc(NC(=O)Nc2cccc(C(=O)Nc3cc(C(=O)Nc4ccc(S(=O)(=O)O)c5cc(S(=O)(=O)O)cc(S(=O)(=O)O)c45)ccc3C)c2)c1
IC50 (rep methyltransferase; enzyme activity): 105 µM

CC(=O)O/N=C1/C(=O)N(Cc2cc(Cl)ccc2Cl)c2ccc(Cl)cc21
IC50 (rep main protease; enzyme activity): 17.9 µM

COC(=O)C1=C(C(=O)OC)C(c2ccc(Cl)cc2)c2sc(=O)[nH]c2S1 (stereo not drawn)
IC50 (rep methyltransferase; enzyme activity): 74.9 µM

COc1ccc(O)c(C=NN2C(=O)c3ccccc3NC2c2cc(OC)ccc2O)c1 (stereo not drawn)
IC50 (rep main protease; enzyme activity in cells): 6.5 µM
